This passage reports Activity and viability results from ChEMBL document CHEMBL4177768, “Synthesis and Biological Evaluation of Derivatives of Indoline as Highly Potent Antioxidant and Anti-inflammatory Agents” (J Med Chem, 2018).

The source made the active and inactive calls. The calls are words filed in the database; no cut-off is given here.

Data set [1] concerns Mus musculus. Kind of data set: Acute toxicity in Balb/C mouse assessed as change in activity at 100 umol/kg, sc measured over 72 hrs. The format is organism-based. Particulars: in vivo. The gist of the method:
(§1)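 Male Balb/C mice, 24-28 g, groups of 3; single sc injection of compound at 100 μmoles/kg or saline (1 mL/100 g). Food and water intake, body weight and general activity monitored over 72 h against saline-injected animals.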

Data set [2] deals with RAW264.7. Briefly: Cytoprotective activity against H2O2-induced oxidative stress in mouse RAW264.7 cells assessed as decrease in caspase-3 activity at 1 pM incubated for 4 hrs prior to H2O2 addition measured after 90 mins by caspase-GloR reagent-based luminescence assay relative to control. Set-up: scale not given: the % may be the effect or the level left. The class given is functional. The procedure, abridged:
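RAW 264.7 macrophages were pretreated with compound (1 pM or 1 nM) 4 h before H2O2 100 µM. Medium was replaced with fresh DMEM after 90 min and plates were incubated overnight. Caspase-Glo 3/7 reagent was added and luminescence read after 30 min at room temperature. Mean ± SD, 4-6 replicates.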

The subject of data set [3] is Mus musculus. Briefly: Antiinflammatory activity in Balb/C mouse assessed as reduction in LPS-induced IL6 production in liver at 0.1 to 10 umol/kg, sc administered LPS 15 mins post compound treatment measured after 4 hrs by ELISA. The format is functional, organism-based. For orientation: ELISA stands for enzyme-linked immunosorbent assay.
For data set [4], the system named is Mus musculus. Kind of data set: Antiinflammatory activity in Balb/C mouse assessed as reduction in LPS-induced IL6 production in brain at 0.1 to 10 umol/kg, sc administered LPS 15 mins post compound treatment measured after 4 hrs by ELISA. The format is functional, organism-based.
In data set [5] the test system is Mus musculus. Briefly: Acute toxicity in Balb/C mouse assessed as change in food intake at 100 umol/kg, sc measured over 72 hrs. The class given is organism-based. The note with it: in vivo. The gist of the method:
as §1

The subject of data set [6] is Mus musculus. Kind of data set: Acute toxicity in Balb/C mouse assessed as change in water intake at 100 umol/kg, sc measured over 72 hrs. Particulars: in vivo. The format is organism-based. The procedure, abridged: as §1
Data set [7] relates to Mus musculus. Briefly: Acute toxicity in Balb/C mouse assessed as change in body weight at 100 umol/kg, sc measured over 72 hrs. The class given is organism-based. The note with it: in vivo. The gist of the method:
as §1

The test system of data set [8] is Mus musculus. Kind of data set: Antiinflammatory activity in Balb/C mouse assessed as reduction in LPS-induced IL6 production in spleen at 0.1 to 10 umol/kg, sc administered LPS 15 mins post compound treatment measured after 4 hrs by ELISA. The format is functional, organism-based. The gist of the method:
(§2)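 Male Balb/C mice, 7-8 weeks old, given compound sc (0.1, 1 or 10 µmoles/kg) or saline. LPS 10 mg/kg was given ip 15 min later, and mice were killed 4 h after that. Spleens were homogenized in PBS with protease inhibitor and centrifuged at 14,000 g, 4 °C. Cytokines in plasma and tissue supernatants were measured by ELISA, with protein by BCA. Dexamethasone 5.6 µmoles/kg was the reference. n = 8-10 mice per treatment.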

In data set [9] the test system is RAW264.7. Kind of data set: Antiinflammatory activity in mouse RAW264.7 cells assessed as reduction in LPS-induced TNF-alpha production at 1 nM incubated for 2 hrs prior to LPS challenge measured after 8 hrs by ELISA. The class given is functional. More on the design: scale not given: the % may be the effect or the level left. The gist of the method:
(§3)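 RAW 264.7 macrophages were plated at 1×10^5 per well, grown overnight and washed with PBS. Compounds in water (final 1 pM-100 nM, medium with 2% FCS) were added 2 h at 37 °C before E. coli 0111:B4 LPS, 2.5 µg/mL. TNF-α was sampled at 8 h; IL-6 and nitrite (Griess) at 24 h. ELISA was used for cytokines. Values are % of the LPS + medium value in each experiment. Budesonide was the reference. 2-3 experiments, 6 wells per concentration.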

Data set [10] relates to RAW264.7. Kind of data set: Antiinflammatory activity in mouse RAW264.7 cells assessed as reduction in LPS-induced nitric oxide production at 1 pM to 100 nM incubated for 2 hrs prior to LPS challenge measured after 24 hrs by Griess assay. The format is functional, cell-based. The procedure, abridged:
as §3
(Griess reagent forms a coloured azo dye with nitrite.)

For data set [11], the system named is RAW264.7. Briefly: Antiinflammatory activity in mouse RAW264.7 cells assessed as reduction in LPS-induced TNF-alpha production at 1 pM to 100 nM incubated for 2 hrs prior to LPS challenge measured after 8 hrs by ELISA. The format is functional, cell-based. The procedure, abridged:
as §3

For data set [12], the system named is Mus musculus. Briefly: Antiinflammatory activity in Balb/C mouse assessed as reduction in LPS-induced TNF-alpha production in plasma at 0.1 to 10 umol/kg, sc administered LPS 15 mins post compound treatment measured after 4 hrs by ELISA. The class given is functional, organism-based. The procedure, abridged:
as §2

Data set [13] relates to Mus musculus. Kind of data set: Antiinflammatory activity in Balb/C mouse assessed as reduction in LPS-induced IL6 production in plasma at 0.1 to 10 umol/kg, sc administered LPS 15 mins post compound treatment measured after 4 hrs by ELISA. The class given is functional, organism-based. The procedure, abridged:
as §2

The test system of data set [14] is Mus musculus. Briefly: Antiinflammatory activity in Balb/C mouse assessed as reduction in LPS-induced TNF-alpha production in spleen at 0.1 to 10 umol/kg, sc administered LPS 15 mins post compound treatment measured after 4 hrs by ELISA. The class given is functional, organism-based. The procedure, abridged: as §2
Data set [15] relates to RAW264.7. Kind of data set: Antiinflammatory activity in mouse RAW264.7 cells assessed as reduction in LPS-induced IL-6 production at 1 nM incubated for 2 hrs prior to LPS challenge measured after 24 hrs by ELISA. The format is functional. Set-up: scale not given: the % may be the effect or the level left. The procedure, abridged: as §3
Data set [16] concerns RAW264.7. Kind of data set: Antiinflammatory activity in mouse RAW264.7 cells assessed as reduction in LPS-induced nitric oxide production at 1 nM incubated for 2 hrs prior to LPS challenge measured after 24 hrs by Griess assay. The class given is functional. More on the design: scale not given: the % may be the effect or the level left. The procedure, abridged: as §3
In data set [17] the test system is RAW264.7. Briefly: Cytoprotective activity against H2O2-induced oxidative stress in mouse RAW264.7 cells assessed as decrease in LDH release at 1 pM incubated for 2 hrs prior to H2O2 addition by colorimetric assay relative to control. The format is functional. Set-up: scale not given: the % may be the effect or the level left. The gist of the method: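 RAW 264.7 cells were seeded and pretreated with compound before H2O2 100 µM, in serum-free medium. Collected medium was centrifuged and incubated with reaction mix 30 min at room temperature. LDH was measured as NADH formation by colorimetric read at 490 nm. n = 8-10 replicates per concentration.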
(In general: LDH leaks from cells whose membrane has failed.)

For data set [18], the system named is RAW264.7. Kind of data set: Cytoprotective activity against H2O2-induced oxidative stress in mouse RAW264.7 cells assessed as cell viability at 1 pM incubated for 2 hrs prior to H2O2 addition measured after 24 hrs by MTT assay (reference value: 68 to 72.8%). The class given is functional. The note with it: read-out: Activity.
Data set [19] can be described thus: Cytotoxicity against mouse RAW264.7 cells assessed as cell viability at 10^-8 M after 24 hrs by MTT assay relative to control. The note with it: read-out: Activity. The class given is cell-based. The gist of the method:
(§4)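 RAW 264.7 cells, seeded at 1×10^4 cells/mL and incubated 24 h, were exposed to compound from 1 pM to 100 nM. Viability was read by MTT (final 0.5 mg/mL, 1 h at 37 °C), with formazan dissolved in DMSO and OD at 570 nm. Results are compared with medium-only cells.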

Data set [20] can be described thus: Cytotoxicity against mouse RAW264.7 cells assessed as cell viability at 10^-7 M after 24 hrs by MTT assay relative to control. Particulars: read-out: Activity. The format is cell-based. The gist of the method: as §4
Data set [21] can be described thus: Cytotoxicity against mouse RAW264.7 cells assessed as cell viability at 10^-9 M after 24 hrs by MTT assay relative to control. The format is cell-based. Particulars: read-out: Activity. The procedure, abridged:
as §4

Data set [22] can be described thus: Cytotoxicity against mouse RAW264.7 cells assessed as cell viability at 10^-11 M after 24 hrs by MTT assay relative to control. The class given is cell-based. The note with it: read-out: Activity. The gist of the method: as §4
Data set [23] can be described thus: Cytotoxicity against mouse RAW264.7 cells assessed as cell viability at 10^-10 M after 24 hrs by MTT assay relative to control. The class given is cell-based. The note with it: read-out: Activity. The procedure, abridged:
as §4

Data set [24] can be described thus: Cytotoxicity against mouse RAW264.7 cells assessed as cell viability at 10^-12 M after 24 hrs by MTT assay relative to control. Particulars: read-out: Activity. The class given is cell-based. The procedure, abridged: as §4
Data set [25] deals with RAW264.7. Kind of data set: Cytoprotective activity against H2O2-induced oxidative stress in mouse RAW264.7 cells assessed as decrease in LDH release at 1 pM incubated for 2 hrs prior to H2O2 addition by colorimetric assay relative to control. More on the design: scale not given: the % may be the effect or the level left.
Data set [26] has as its system RAW264.7. Kind of data set: Antiinflammatory activity in mouse RAW264.7 cells assessed as reduction in LPS-induced nitric oxide production at 10 pM incubated for 2 hrs prior to LPS challenge measured after 24 hrs by Griess assay. The format is functional. More on the design: scale not given: the % may be the effect or the level left. The procedure, abridged:
as §3

The subject of data set [27] is RAW264.7. Kind of data set: Antiinflammatory activity in mouse RAW264.7 cells assessed as reduction in LPS-induced IL-6 production at 10 pM incubated for 2 hrs prior to LPS challenge measured after 24 hrs by ELISA. More on the design: scale not given: the % may be the effect or the level left. The class given is functional. The gist of the method:
as §3

Data set [28] has as its system RAW264.7. Briefly: Antiinflammatory activity in mouse RAW264.7 cells assessed as reduction in LPS-induced TNF-alpha production at 10 pM incubated for 2 hrs prior to LPS challenge measured after 8 hrs by ELISA. The format is functional. More on the design: scale not given: the % may be the effect or the level left. The gist of the method: as §3

As for `CC(C)NCCCN1CCc2ccccc21.Cl.Cl`, the Activity result in the data set with Mus musculus [1] was “Non-Toxic”; in the data set on RAW264.7 [2] it was 60%; in the data set on Mus musculus [3], “Dose-dependent effect”; in the data set with Mus musculus [4], “Dose-dependent effect”; with Mus musculus [5], “Non-Toxic”; in the data set on Mus musculus [6], “Non-Toxic”. Besides, the Activity result with Mus musculus [7] is “Non-Toxic”; in the data set with Mus musculus [8] it was “Dose-dependent effect”; in the data set with RAW264.7 [9] it was 50%; in the data set on RAW264.7 [10], “Dose-dependent effect”; with RAW264.7 [11] it was “Dose-dependent effect”; in the data set with Mus musculus [12], “Dose-dependent effect”. The Activity result with Mus musculus [13] is “Dose-dependent effect”; in the data set on Mus musculus [14], “Dose-dependent effect”; in the data set on RAW264.7 [15], 50%; in the data set with RAW264.7 [16], 50%; in the data set with RAW264.7 [17], 16%; in the data set on RAW264.7 [25], 16%. The viability at 1 pM in the data set with RAW264.7 [18] amounted to 98.5%. In addition, the viability at 24 h, 0.01 µM in data set [19] turned out to be 90.9%. The viability at 24 h, 0.1 µM in data set [20] is 91.9%. For the same molecule, the viability at 24 h, 0.001 µM in data set [21] came to 92.1%. Moreover, the viability at 24 h, 1e-05 µM in data set [22] was 102%. In [23], the viability at 24 h, 0.0001 µM came to 99.2%. Also, the viability at 24 h, 1e-06 µM in data set [24] stood at 93.3%.
As for `COC(=O)CCN1CCc2cc(Cl)ccc21.Cc1ccc(S(C)(=O)=O)cc1`, the result with RAW264.7 [10] and with RAW264.7 [11] was Active. Also, in the data set with RAW264.7 [18], the viability at 1 pM came to 89.7%. Also, the viability at 24 h, 0.01 µM in data set [19] came out at 107%. In data set [20], the viability at 24 h, 0.1 µM was found to be 105%. The viability at 24 h, 0.001 µM in data set [21] worked out at 104%. The viability at 24 h, 1e-05 µM in [22] came to 106%. Also, in data set [23], the viability at 24 h, 0.0001 µM was found to be 104%. In addition, the viability at 24 h, 1e-06 µM in data set [24] amounted to 108%. Also, the Activity in the data set on RAW264.7 [26], in the data set with RAW264.7 [27] and in the data set on RAW264.7 [28] was 50% throughout.
